Screens: PubChem BioAssay, several laboratories
GRIN3A LBD mod – binders of NR3A ligand-binding domain, primary screen, biophysical, differential scanning fluorimetry, uHTS. Glutamate receptor ionotropic, NMDA 3A (GRIN3A) ligand-binding domain. NR3A LBD differential scanning fluorimetry, Tm shift; 0% = protein alone, 100% = glycine-bound protein. Tm shift relative to glycine control, % at 25 µM. 2.5% of 340,000 active;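 active = melting temperature shift of at least 10% of the positive control shift, at one fixed dose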
DNA FID counter – compounds displacing fluorescent DNA intercalator, primary screen, artefact control for HCV NS3 helicase inhibitor project, biochemical, FID fluorescence; DNA fluorescent intercalator displacement; 0.17% of 290,000 active; AID 1845, 2009; inhibition, % at 7.9 µM; in the data active = inhibition above about 37%;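 note: 0% = vehicle and 100% = reference compound; higher means more ethidium bromide displaced from hairpin DNA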
EBNA-1 inhibitor – EBNA-1 DNA-binding inhibitors, primary screen, biochemical, fluorescence polarization; inhibition, % at 14.8 µM; 0.34% of 300,000 active; in the data active = inhibition above about 28%
ZTA DNA inh – ZTA (EBV) inhibition in EBNA-1 counter-screen; P03206; ZTA-DNA binding, fluorescence polarization; inhibition, % at 11 µM; 0.15% of 320,000 active; AID 2234; in the data active = inhibition above about 33%
Target sequence (P03206 whole entry, looked up): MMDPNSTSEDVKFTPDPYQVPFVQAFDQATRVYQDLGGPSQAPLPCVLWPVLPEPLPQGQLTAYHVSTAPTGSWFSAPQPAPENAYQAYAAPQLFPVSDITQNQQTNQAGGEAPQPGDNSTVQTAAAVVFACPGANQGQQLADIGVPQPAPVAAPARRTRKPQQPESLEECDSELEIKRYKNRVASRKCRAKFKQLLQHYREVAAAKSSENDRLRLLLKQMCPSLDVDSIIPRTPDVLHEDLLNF
FGF22 binding – binders of human FGF22 protein, primary screen, FGF22 synaptogenesis inhibitor project, biophysical, thermal shift, single point. Fibroblast growth factor 22 (Homo sapiens), Q9HCT0. recombinant FGF22 thermal shift, SYPRO orange fluorescence; percent of sucrose octasulfate shift, DMSO zero. activity (Tm shift, normalised), % at 9.99 µM. AID 651658, 2012. 1.5% of 340,000 active;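 active = mean Tm shift, scaled 0 neutral to 100 positive control, at about 1.3% or above, every replicate too, limit read from the data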
Target sequence (Q9HCT0 whole entry, looked up): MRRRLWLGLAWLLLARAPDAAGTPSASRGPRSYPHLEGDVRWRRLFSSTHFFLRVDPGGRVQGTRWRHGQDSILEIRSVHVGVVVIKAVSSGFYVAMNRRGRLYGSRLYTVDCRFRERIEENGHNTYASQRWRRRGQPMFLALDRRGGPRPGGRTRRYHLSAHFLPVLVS
HCV NS3 hel inh – inhibitors of HCV NS3 helicase, primary screen, biochemical, Cy5 molecular beacon fluorescence. Hepatitis C virus NS3 helicase. NS3 helicase DNA unwinding. inhibition, % at 10.9 µM. 0.56% of 290,000 active;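 active = inhibition above the mean of all tested compounds plus 3 SD, set per campaign, cut at about 35% in these data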;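 note: 0% = DMSO wells and 100% = thioflavine S control wells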
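assay system = NS3 helicase fragment of HCV | buffer or medium = MOPS pH 6.5, MgCl2, DTT, Tween20, BSA | timing = 60 min unwinding reaction at 25 °C after ATP addition | signal = Cy5 beacon fluorescence read at start and 1 h | read-out basis = % inhibition of unwinding | control set = low DMSO, high thioflavine S at 110 µM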
An asterisk follows results filed as active; . = no result shown; ! = repeats disagree. Most compounds without a hit are left out; they make up all but 3.6% or so of the library.

SMILES	GRIN3A LBD mod	DNA FID counter	EBNA-1 inhibitor	ZTA DNA inh	FGF22 binding	HCV NS3 hel inh
C/C(=N\Nc1ccc(C(=O)c2c(C)cc3ccccn23)cc1[N+](=O)[O-])c1ccc(O)cc1	6	-3	2	4	0	1
COc1c2c(cc(O)c1C(C)=O)OC(C)(C)C=C2	0	.	.	.	1	.
Clc1ccc(CSc2nnc(-c3c[nH]c4ccccc34)o2)cc1	27*	1	0	-2	.	3
COc1ccc2c3c([nH]c2c1)[C@H](CO)N(C(=O)CC1CC1)CC31CN(Cc2ccncc2)C1	.	.	.	.	0	.
CCCCNC(=S)N(C)/N=C/c1c(F)c(F)c(F)c(F)c1F	20*	0	11	9	.	11
Cc1nc(Nc2ccc(Cl)cc2)c2oc3ccccc3c2n1	.	6	0	-1	0	22
OC[C@@H]1CCCN1Cc1cn(-c2ccccc2)nc1-c1ccc2c(c1)OCO2	0	16	8	1	0	11
Cc1ccc(NC(=S)NNC(=O)c2ccc(N3CCOCC3)c([N+](=O)[O-])c2)cc1Cl	19*	-12	9	7	.	0
N/C(Cn1cncn1)=N\NC(=O)C(=O)Nc1cccc(C(F)(F)F)c1	1	4	-14	-13	43*	3
CCOC(=O)N1CCN(S(=O)(=O)c2ccc(F)c(C(=O)Nc3cc(C)cc(C)c3)c2)CC1	-1	-15	8	-2	.	-3
COc1ccccc1/C=N/NC(=O)CSc1cc(C)nc2ccccc12	0	-11	0	1	0	1
CCC(=O)N1[C@@H](CO)[C@H](c2ccc(-c3ccc(C#N)cc3)cc2)C12CN(C(C)=O)C2	.	.	.	.	0	.
N/C(=N\NC(=O)c1ccc(F)cc1)c1cc2ccccc2oc1=O	-1	-7	0	-3	43*	-1
O=S(=O)(c1ccc(NC(=S)NN=C(Cc2ccccc2)Cc2ccccc2)cc1)N1CCOCC1	-6	2	5	-3	0	7
CC[N+](C)(C)CCN(Cc1ccc(Cl)cc1)c1ccccn1	-1	10	-2	-3	.	-6
C[C@@H]1CN([C@@H](C)CO)S(=O)(=O)c2ccc(C#CC3(O)CCCC3)cc2O[C@H]1CN(C)C(=O)c1ccccc1	.	.	.	.	0	.
O=C(O)c1ccc(C[n+]2c(-c3ccccc3)csc2Nc2ccccc2)cc1	18*	-12	6	-15	.	4
Oc1c(/C=N/c2ccccn2)sc2ccccc12	-14	-14	17	3	0	-2
COc1ccc(C2=C(CN(C)C)C(c3ccccc3)c3ccccc3O2)cc1 (stereo not given)	11*	46*!	4	4	.	-77
C/C(=N\NC(=O)c1nnn(-c2nonc2N)c1CN(C)c1ccccc1)c1cccs1	11*	-30	0	11	0	0
O=C1C=C(N2CCN(C(=O)c3ccccc3)CC2)C2(CCCCC2)O1	11*	-5	3	9	.	0
COc1cc(/C=C2\C(=N)N3N=C(S(C)(=O)=O)SC3=NC2=O)cc(OC)c1OCCOc1ccccc1C	33*	30	25	6	1	0
Cc1noc(C)c1S(=O)(=O)N(C)C[C@H]1Oc2ccc(NC(=O)Nc3ccc4c(c3)OCO4)cc2CC(=O)N([C@@H](C)CO)C[C@H]1C	.	.	.	.	0	.
COc1ccc(/C=N/NC(=O)CN(Cc2ccccc2)S(=O)(=O)c2ccc3c(c2)OCCO3)cc1	-12	-16	10	9	.	11
O=S(=O)(c1ccccc1)c1nc(-c2ccccc2)oc1N1CCOCC1	0	-4	2	2	43*	6
SMILES	GRIN3A LBD mod	DNA FID counter	EBNA-1 inhibitor	ZTA DNA inh	FGF22 binding	HCV NS3 hel inh
CNC[C@@H]1OCCCC[C@@H](C)Oc2ccc(NC(=O)c3ccncc3)cc2C(=O)N([C@H](C)CO)C[C@@H]1C	.	.	.	.	0	.
C[C@H](CO)N1C[C@H](C)[C@H](CN(C)C(=O)Nc2ccc(F)cc2)Oc2ccc(NC(=O)c3ccncc3)cc2C1=O	.	.	.	.	0	.
CO[C@@H]1CN(C)C(=O)c2ccc(NC(=O)c3ccccc3F)cc2OC[C@@H](C)N(C(=O)c2ccccc2F)C[C@@H]1C	.	.	.	.	0	.
COc1cccc(-c2ccc(NC(=O)C3CCCN(CCCn4cccn4)C3)cc2)c1 (stereo not given)	10*	20	-1	0	40	-65
N#CCC(=O)N/N=C\c1ccc(OC/C=C/c2ccccc2)cc1	-6	-22	3	2	0	6
O=C(/C=C/c1ccc(Br)o1)Nc1nccs1	-5	2	-17	-9	44*	6
CCOC(=O)[C@@H]1[C@H]2COc3cc(OC)ccc3[C@H]2N2C(=O)N(c3ccc(F)cc3)C(=O)[C@@]12C	1	-30	-13	-1	0	5
O=C(c1c(O)cc(O)cc1O)C1c2c(cc(O)c3c2O[C@H](c2ccc(O)cc2)[C@@H](O)C3)OC1c1ccc(O)cc1 (stereo not given in full)	-3	.	.	4	1.5*	.
NC(=S)N/N=C/c1c[nH]c2ccccc12	-5	-2	10	6	0	-9
CCCNC(=O)Nc1ccc2c(c1)C(=O)N(C)C[C@H](OC)[C@@H](C)CN(C(C)=O)[C@H](C)CO2	.	.	.	.	0	.
CC(=O)c1cccc(NC(=O)Nc2ccc3c(c2)CCC3)c1	22*	-17	6	-2	0	-3
COc1ccc2c3c([nH]c2c1)[C@@H](CO)N(C(=O)Nc1ccc(F)cc1)CC31CCN(Cc2cc(F)ccc2F)CC1	.	.	.	.	0	.
O=C(Nc1nc2c(ccc3ccccc32)s1)c1ccco1	16*	1	-3	10	.	-6
Cc1cc(C)n2cc(CSc3nnnn3C)nc2n1	-1	7	9	-4	.	6
CCOC(=O)c1[nH]c2ccc(OC)cc2c1NC(=S)N1CCN(c2cccc(Cl)c2)CC1	13*	-5	23	5	.	-16
Fc1ccc2[nH]c3c(c2c1)CN(C(=S)NCc1ccccc1)CC3	29*	11	-2	-20	0	-6
COc1ccc(NC(=O)COC(=O)CC2Sc3ccccc3NC2=O)cc1 (stereo not given)	4	.	.	.	0	.
CCOC(=O)c1ccc2nc(Nc3nc4ccc(F)cc4s3)sc2c1	28*	-2	0	16	0	4
Cc1[nH]c2ccccc2c1C(=O)CSC(=S)N1CCOCC1	14*	-11	-15	-1	0	-21
CCSc1nsc(NC(=O)Nc2cccc(OC)c2)n1	16*	-1	-4	-7	.	1
NC(=O)CCC(=O)N1CCCC(C(=O)c2ccc3c4c(cccc24)CC3)C1 (stereo not given)	3	-14	-15	7	43*	0
